# Rows were chosen to be rich in hits. Some 4.6% of all compounds tested hit in one or more screens of this group.
# OX1R antag-1 = antagonists of human orexin 1 receptor (OX1R). 330,000 tested, 1.8% active. AID 485270, 2010. inhibition, % at 6.6 µM. OX1R-expressing cells, FRET antagonist read-out. Orexin/Hypocretin receptor type 1 (Homo sapiens), O43613; in the data active = inhibition mostly above about 38%, no sharp cut-off; inactive = mostly below about 40%;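 also: 0% = agonist challenge alone and 100% = reference antagonist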
# Target sequence (O43613 whole entry, looked up): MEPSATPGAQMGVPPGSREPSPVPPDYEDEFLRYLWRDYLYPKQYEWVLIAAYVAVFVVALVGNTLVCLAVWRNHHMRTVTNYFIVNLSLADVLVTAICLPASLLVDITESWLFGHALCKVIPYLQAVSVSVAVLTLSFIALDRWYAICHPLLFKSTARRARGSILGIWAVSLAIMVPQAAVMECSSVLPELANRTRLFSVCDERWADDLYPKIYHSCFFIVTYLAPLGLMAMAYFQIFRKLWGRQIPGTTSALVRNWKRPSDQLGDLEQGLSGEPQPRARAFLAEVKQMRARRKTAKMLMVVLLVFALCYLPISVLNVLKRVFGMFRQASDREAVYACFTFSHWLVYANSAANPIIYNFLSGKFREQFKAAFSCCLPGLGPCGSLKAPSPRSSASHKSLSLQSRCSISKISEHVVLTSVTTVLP
# CHO parental Ca = ATP-evoked calcium signal inhibitors, parental CHO, primary screen, counter-screen for OX1R antagonist project, cell-based, fluorescence, Fluo-8 calcium dye; parental CHO-K1, ATP-induced calcium, Fluo-8 fluorescence; inhibition, % at 5.6 µM; 330,000 tested, 0.63% active; AID 463079, 2010;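 active = inhibition above that plate's mean sample inhibition plus 3 SD, cut at about 26% in these data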;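 also: 0% = ATP-challenged DMSO wells and 100% = DMSO wells without ATP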
#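 material = parental CHO cells | also added = ATP as calcium-mobilizing challenge | dosing = single point at 5.6 µM | detection = intracellular calcium via Fluo-8 no-wash fluorescent dye | read-out = % inhibition | benchmarks = low control ATP plus DMSO, high control DMSO only | repeats = one well per compound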
# TAAR1 antag = human TAAR1 antagonists, primary screen, Fluo-8 calcium fluorescence, CHO RD-HGA16 cells; antagonist; 360,000 tested, 1.5% active; Trace amine-associated receptor 1 (Homo sapiens), Q96RJ0; inhibition, % at 3 µM;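 active = inhibition above a per-plate cutoff, the mean inhibition of test compounds on that plate plus 3 SD, cut at about 49% in these data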;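 also: 0% = DMSO plus EC80 beta-PEA response and 100% = DMSO alone without agonist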
# Target sequence (Q96RJ0 whole entry, looked up): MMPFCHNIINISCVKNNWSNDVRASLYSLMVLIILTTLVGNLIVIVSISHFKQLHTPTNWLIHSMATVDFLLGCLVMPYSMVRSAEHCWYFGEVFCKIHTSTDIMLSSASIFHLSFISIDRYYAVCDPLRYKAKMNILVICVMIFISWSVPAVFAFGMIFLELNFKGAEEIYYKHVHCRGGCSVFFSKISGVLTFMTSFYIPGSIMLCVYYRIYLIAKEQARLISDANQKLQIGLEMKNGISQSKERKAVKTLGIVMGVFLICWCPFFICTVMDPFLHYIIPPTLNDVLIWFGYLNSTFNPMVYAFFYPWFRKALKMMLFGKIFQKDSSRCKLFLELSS
#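 Test system – hTAAR1-expressing CHO RD-HGA16 cells, Gα16-coupled · Reagent – β-PEA at EC80 concentration, post-compound challenge · Compound dosing – 3 µM, single point · Timing – 140 s kinetic read after compound, 140 s after agonist · Detection – Fluo-8 intracellular calcium dye fluorescence, real-time kinetic reads · Control set – DMSO and EC80 PEA controls · Repeats – n of 1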
# OX1R antag-2 = OX1R (HCRTR1) antagonists, primary screen, fluorescence, CHO/OX1R cells, Fluo-8 calcium, orexin A. 330,000 tested, 0.43% active. inhibition, % at 5 µM. AID 434989, 2010. Orexin/Hypocretin receptor type 1 (Homo sapiens), O43613. Fluo-8 calcium fluorescence;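 active = inhibition above its plate's threshold, mean inhibition of all tested compounds on the plate plus 3 SD, cut at about 37% in these data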;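 also: 0% = orexin A challenge wells and 100% = SB-334867-A antagonist wells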
# GPR7 antagonist = GPR7 receptor antagonists, primary screen, cell-based, fluorescence, single concentration; 290,000 tested, 1.1% active; inhibition, % at 4.4 µM; GPR7-expressing cells, fluorescence antagonist assay; in the data active = inhibition above about 16%, passing the limit was not always enough;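 also: cells stimulated with the agonist NPW; 0% = agonist with vehicle and 100% = vehicle without agonist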
# TAAR1 ag = human TAAR1 agonists, primary screen, Fluo-8 calcium fluorescence, CHO RD-HGA16 cells. vehicle wells 0%, saturating PEA agonist 100%. activation, % at 3 µM. AID 624467, 2012. Trace amine-associated receptor 1 (Homo sapiens), Q96RJ0. 360,000 tested, 0.99% active;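 active = activation above the mean activation of all test compounds in the run plus 3 SD, cut at about 38% in these data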
#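 System: CHO-derived RD-HGA16 cells with stable Gα16 and human TAAR1. Times: 17-24 h plating, Fluo-8 75 min 37 °C, 30 min RT. Measured by: calcium-sensitive Fluo-8 signal, excitation 470-495, emission 515-575 nm. Read-out basis: % activation relative to PEA EC100 response. Control set: DMSO and PEA EC100. Repeats: no replicates (n 1).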
# nonsel antag count = nonselective antagonists in TAAR1 counter-screen cells, counter-screen for hTAAR1 antagonist project, cell-based, fluorescence, calcium | shares compounds with TAAR1 antag | counterscreen cell line, antagonist mode | inhibition, % at 3 µM | 2,400 tested, 77% active; in the data active = inhibition above about 22%;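 also: CHO-Ga16 host cells stimulated with ATP at an EC80 level; 0% = agonist EC80 plus vehicle and 100% = vehicle without agonist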
# TAAR1 ant conf = human TAAR1 antagonists, retest of hits, confirmation, cell-based, fluorescence. shares compounds with TAAR1 antag. TAAR1-expressing cells, fluorescence antagonist read-out. inhibition, % at 3 µM. 2,400 tested, 40% active; in the data active = inhibition above about 49%;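 also: CHO-Ga16 host cells challenged with agonist PEA near its EC80; 0% = agonist at EC80 plus vehicle and 100% = vehicle with no agonist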
# Ga16 ag counter = calcium activation in Ga16-expressing cells, counter-screen for TAAR1 antagonist project, cell-based, fluorescence. shares compounds with TAAR1 antag. AID 651953, 2012. 2,400 tested, 18% active. agonist counterscreen. activation, % at 3 µM; in the data active = activation above about 12%;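 also: 0% = vehicle wells and 100% = saturating stimulus response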
# TAAR1 ag count = TAAR1 activation by candidate antagonists – cell-based, fluorescence, counter-screen for TAAR1 antagonist project. activation, % at 3 µM. 2,400 tested, 2% active. hTAAR1 cell line, agonist mode. AID 651955, 2012. shares compounds with TAAR1 antag; in the data active = activation above about 37%;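 also: CHO cells stably expressing TAAR1 with calcium dye readout; 0% = DMSO vehicle and 100% = full agonist response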
# * marks the source's active call; other numbers are inactive results; nt = no result given; ! = not active in a repeat.
SMILES,OX1R antag-1,CHO parental Ca,TAAR1 antag,OX1R antag-2,GPR7 antagonist,TAAR1 ag,nonsel antag count,TAAR1 ant conf,Ga16 ag counter,TAAR1 ag count
COc1cc(-c2nc3ccc(C)cn3c2NCc2ccccc2)ccc1SC1CCCCC1,37.9,-22.0,53.8*,-31.2,nt,5.6,24.6*,30.5,1.7,-0.3
Cc1cc(N2CCN(S(C)(=O)=O)C[C@@H]2C)ccc1N1CCN(Cc2ccccc2)[C@@H](C)C1,nt,nt,-20.1,nt,nt,5.4,nt,nt,nt,nt
O=C(N/N=C\c1cccc(F)c1)c1ccc(-c2ccccc2)cc1,nt,nt,56.8*,nt,-19.6,-0.5,-5.5,29.0,-0.5,-1.6
CN1OC[C@@H]2CN(CC3CCCCC3)[C@H](c3ccc(-c4ccc(C#N)cc4)cc3)C[C@@H]21,nt,nt,-36.9,nt,nt,2.5,nt,nt,nt,nt
C[C@@H]1CN([C@@H](C)CO)C(=O)c2cc(Br)cnc2O[C@H]1CN(C)C(=O)c1ccc2c(c1)OCO2,nt,nt,2.0,nt,nt,3.5,nt,nt,nt,nt
O=C(NCCN1CCOCC1)C1CCN(c2ncnc3c2sc2cccc(F)c23)CC1,9.5,1.8,4.9,-6.7,-9.3,0.5,nt,nt,nt,nt
C/C(=N\NC(=O)COc1ccccc1[N+](=O)[O-])c1cccc(NC(=O)c2ccncc2)c1,31.2,-4.8,86.3*,-8.4,-10.1,24.4,38.1*,58.3*,15.3*,16.4
Cc1cccc(C)c1-n1nnnc1C(c1ccnc2ccccc12)N(Cc1ccccc1)Cc1ccccc1 (stereo not drawn),nt,nt,-5.1,nt,nt,-0.5,nt,nt,nt,nt
Oc1ccccc1C1=Nc2nc3ccccc3n2C(c2ccccc2)C1 (stereo not drawn),53.8,-32.8,53.8*,-28.2,-9.8,13.2,31.2*,28.4,4.2,-2.9
O=C(Nc1cccc(-c2nnc(-c3ccccc3)o2)c1)c1ccco1,29.3,-8.6,49.8*,-25.2,nt,11.7,29.4*,43.9,7.0,13.2
CCN(CC(=O)Nc1ccc(NC(C)=O)cc1)C(=O)c1ccccc1Sc1ccccc1C#N,10.1,-13.4,50.7*,-6.5,nt,10.6,27.1*,37.3,4.6,2.4
C[C@@H]1COc2cc(N3CCCCC3)ccc2S(=O)(=O)N1,nt,nt,16.8,nt,nt,1.2,nt,nt,nt,nt
CC(C)(C)c1ccc(C(=O)N2CCC2(C)C(=O)NCCC#N)cc1 (stereo not drawn),nt,nt,7.2,nt,nt,0.4,nt,nt,nt,nt
CN(Cc1ccccc1)C(=O)c1ccc(NC(=O)C2CCN(C(=O)OC(C)(C)C)CC2)cc1,18.0,13.0,59.6*,41.5,nt,23.2,46.8*,42.5,14.3*,14.0
O=C(NCc1ccccc1)c1cnc(Cc2c[nH]c3ccccc23)c(I)c1,nt,nt,31.3,nt,nt,2.8,nt,nt,nt,nt
COc1cc(NC(=O)C2CC(c3c(F)cccc3Cl)=NO2)cc(OC)c1OC (stereo not drawn),41.3,3.9,61.9*,0.4,-1.1,16.6,35.0*,35.2,12.8*,11.3
O=C(NCCc1ccc(Cl)cc1)c1ccc(CS(=O)Cc2ccccc2Cl)o1 (stereo not drawn),8.4,-24.1,60.3*,-29.6,-5.8,8.9,29.1*,40.4,8.6,8.3
CC(=O)Nc1ccc(C(=O)COC(=O)c2cc(C)oc2C)c(F)c1,9.4,-14.1,-12.2,-6.1,nt,1.3,nt,nt,nt,nt
COc1ccc(-c2cc(C(=O)N(C)CC(=O)Nc3ccccc3C(F)(F)F)c3ccccc3n2)cc1OC,nt,nt,66.7*,nt,nt,21.9,33.9*,49.1*,7.8,9.2
Fc1ccccc1N1CCN(C(c2ccnc3ccccc23)c2nnnn2-c2ccc3c(c2)OCCO3)CC1 (stereo not drawn),nt,nt,-21.7,nt,nt,2.8,nt,nt,nt,nt
Cc1ccc(SCC(=O)Nc2cccc(-c3nnc(-c4ccco4)o3)c2)cc1,19.5,-27.0,64.7*,-7.5,-4.7,11.8,37.7*,52.5*,9.8,7.9
O=C(C(Cl)Cl)N1CCN(Cc2ccc3c(c2)OCO3)CC1,-8.5,0.1,-0.3,-15.3,-14.9,2.3,nt,nt,nt,nt
COc1ccc(C2CC(=O)C(C=NCCN3CCN(C(C)=O)CC3)=C(O)C2)cc1 (stereo not drawn),7.6,-5.6,-6.5,3.1,-7.8,11.8,nt,nt,nt,nt
O=C(CN1C(=O)c2cccnc2Oc2ccc(Cl)cc21)NCCCc1ccccc1,28.0,-17.1,83.7*,-21.0,-18.7,7.6,31.5*,55.8*,9.0,9.2
CCCNC(=O)C1(C)CCCN(C(=O)c2c(F)ccc(C)c2F)C1 (stereo not drawn),nt,nt,-26.7,nt,nt,2.3,nt,nt,nt,nt
SMILES,OX1R antag-1,CHO parental Ca,TAAR1 antag,OX1R antag-2,GPR7 antagonist,TAAR1 ag,nonsel antag count,TAAR1 ant conf,Ga16 ag counter,TAAR1 ag count
COC(=O)Cc1nnn2c1CC(OC)c1ccccc1-2 (stereo not drawn),nt,nt,-30.0,nt,nt,1.9,nt,nt,nt,nt
Cc1cccc(CN2CCN(C3CN(C4CCCCC4)S(=O)(=O)C3)CC2)c1 (stereo not drawn),nt,nt,-21.1,nt,nt,1.0,nt,nt,nt,nt
O=C(CNC(=O)c1ccc2c(c1)OCO2)N/N=C/c1cccc([N+](=O)[O-])c1,31.8,-11.6,-13.6,-22.9,-0.2,-3.8,nt,nt,nt,nt
COC(=O)c1c(-c2ccc(OC)cc2)oc2ccc(-c3cc(OC)c(OC)c(OC)c3)cc12,5.3,-16.2,58.0*,-18.3,nt,7.4,14.1,31.6,3.0,8.9
Cc1ccc(C2=NC(C)(C)N=C2SCC(=O)Nc2ccc(Cl)cc2)cc1,5.9,-9.8,19.7,-27.8,-8.1,5.5,nt,nt,nt,nt
O=C(O)c1cc(N=Nc2c(O)ccc3ccccc23)cc(C(=O)O)c1,nt,nt,-6.6,nt,1.7,3.2,nt,nt,nt,nt
CCOC(=O)c1c(C)[nH]c(C(=O)N/N=C\c2ccccc2Cl)c1C,27.1,-19.6,54.9*,2.4,6.4,8.3,37.6*,55.9*,11.3,10.0
O=C(COC(=O)/C=C/c1cn(-c2ccccc2)nc1-c1ccc2c(c1)OCCO2)NC1CCS(=O)(=O)C1 (stereo not drawn),19.2,19.6,86.6*,27.4,-6.5,13.6,39.9*,54.9*,8.0,7.2
CCCCN(C)C(=O)c1ccc(Nc2nc(C(N)Cc3ccc(C(F)(F)F)cc3)cs2)nc1 (stereo not drawn),nt,nt,-9.1,nt,nt,7.5,nt,nt,nt,nt
Cc1ccc(NC(=O)c2ccc(N3C(=O)C4CC=C(Cl)CC4C3=O)cc2)cc1 (stereo not drawn),14.7,-6.4,62.5*,10.3,6.2,26.9,23.8*,44.8,13.4*,14.5

# Bioassay records: PubChem BioAssay, The Scripps Research Institute Molecular Screening Center
